Active and inactive are the calls of the source. The calls are words filed in the database; no cut-off is given here. Where a SMILES comes first, the peptide text is derived from it. Bridges are numbered along the chain shown (N, C = ends). [ ]: non-standard residue; d: D form. NMeW = CN[C@@H](Cc1c[nH]c2ccccc12)C(=O)O
Columns and labels:
[1] = target: T1, Melanocyte-stimulating hormone receptor (Homo sapiens, UniProt Q01726); assay: Displacement of [125I]-NDP-alpha-MSH from human MC1R LBD expressed in HEK293 cell membranes incubated for 16 to 23 hrs in dark by scintillation proximity assay; set-up: concentration or dose not given beside the values; conditions: for inhibition: concentration not given here
[2] = target: T2, Melanocortin receptor 3 (Homo sapiens, UniProt P41968); assay: Displacement of [125I]-NDP-alpha-MSH from human MC3R LBD expressed in HEK293 cell membranes incubated for 16 to 23 hrs in dark by scintillation proximity assay; set-up: concentration or dose not given beside the values; conditions: for inhibition: concentration not given here
[3] = target: T3, Melanocortin receptor 4 (Homo sapiens, UniProt P32245); assay: Displacement of [125I]-NDP-alpha-MSH from human MC4R LBD expressed in HEK293 cell membranes incubated for 16 to 23 hrs in dark by scintillation proximity assay; set-up: concentration or dose not given beside the values; conditions: for inhibition: concentration not given here
[4] = target: Melanocortin receptor 5 (Homo sapiens, UniProt P33032); assay: Displacement of [125I]-NDP-alpha-MSH from human MC5R LBD expressed in HEK293 cell membranes incubated for 16 to 23 hrs in dark by scintillation proximity assay; set-up: concentration or dose not given beside the values; conditions: for inhibition: concentration not given here
[5] = target: T1, Melanocyte-stimulating hormone receptor; assay: Agonist activity at human MC1R expressed in low doxycyclin-treated HEK293 cell membranes assessed as increase in cAMP production after 45 mins by HTRF method; type: functional, cell-based
[6] = target: T2, Melanocortin receptor 3; assay: Agonist activity at human MC3R expressed in low doxycyclin-treated HEK293 cell membranes assessed as increase in cAMP production after 45 mins by HTRF method; type: functional, cell-based; set-up: concentration or dose not given beside the values
Outline: (§1)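 T-REx-293 cells stably expressing doxycycline-inducible human MC1R, MC3R or MC4R; expression induced 24 h with 0.1 ng/mL (low) or 10 ng/mL (high, MC4R only) doxycycline. 1000 cells/well in HBSS, 20 mM HEPES pH 7.4, 0.1% BSA, 1 mM IBMX; stimulated at 37 °C. Time-resolved FRET cAMP read-out normalized to NDP-α-MSH maximum.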

[7] = target: T3, Melanocortin receptor 4; assay: Agonist activity at human MC4R expressed in low doxycyclin-treated HEK293 cell membranes assessed as increase in cAMP production after 45 mins by HTRF method; type: functional, cell-based; outline: as §1
[8] = target: T3, Melanocortin receptor 4; assay: Agonist activity at human MC4R expressed in high doxycyclin-treated HEK293 cell membranes assessed as increase in cAMP production after 15 mins by HTRF method; type: functional, cell-based; outline: as §1
[9] = species: Bos taurus; assay: Inhibition of bovine trypsin at 5 uM using Boc-QAR-pNA as substrate preincubated for 1 hr followed by substrate addition measured every 30 secs for 300 secs by […]
[10] = Solubility of the compound in water at 1 mM; type: physicochemical; conditions: buffer, 1000 µM
[11] = target: T3, Melanocortin receptor 4; assay: Agonist activity at human MC4R expressed in low doxycyclin-treated HEK293 cell membranes assessed as increase in cAMP production up to 100 uM after 45 mins by HTRF method; type: functional, cell-based
Outline: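 Stable T-REx-293 clones (Zeocin-selected, human receptor cDNA in pcDNA4/TO), receptor expression induced with 0.1 ng/mL doxycycline for 24 h. 1000 cells/well in HBSS with Ca2+/Mg2+, 20 mM HEPES pH 7.4, 0.1% BSA. Stimulation for 45 min at 37 °C with 1 mM IBMX. cAMP read by LANCE HTRF (665/615 nm).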

Sequence of Melanocortin receptor 5 (P33032 whole entry, the tested form may be a part): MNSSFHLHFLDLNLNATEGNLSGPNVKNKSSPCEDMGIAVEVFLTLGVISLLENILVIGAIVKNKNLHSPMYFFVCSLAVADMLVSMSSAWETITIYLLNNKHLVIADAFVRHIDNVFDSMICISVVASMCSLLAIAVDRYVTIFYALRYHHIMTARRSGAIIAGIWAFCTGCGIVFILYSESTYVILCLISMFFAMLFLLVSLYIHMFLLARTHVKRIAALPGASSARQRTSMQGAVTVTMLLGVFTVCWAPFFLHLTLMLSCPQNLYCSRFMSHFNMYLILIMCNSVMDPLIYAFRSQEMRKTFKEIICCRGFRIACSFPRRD
T3 sequence (P32245 whole entry, the tested form may be a part): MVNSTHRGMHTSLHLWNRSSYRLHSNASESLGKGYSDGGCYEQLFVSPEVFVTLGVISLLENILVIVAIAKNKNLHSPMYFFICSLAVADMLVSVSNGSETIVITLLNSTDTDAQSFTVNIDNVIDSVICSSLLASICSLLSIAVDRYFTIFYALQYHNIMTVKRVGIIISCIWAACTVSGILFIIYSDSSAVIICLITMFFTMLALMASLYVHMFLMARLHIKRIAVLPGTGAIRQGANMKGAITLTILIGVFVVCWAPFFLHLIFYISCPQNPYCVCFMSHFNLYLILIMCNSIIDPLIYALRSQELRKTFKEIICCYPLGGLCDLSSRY
T2 sequence (P41968 whole entry, the tested form may be a part): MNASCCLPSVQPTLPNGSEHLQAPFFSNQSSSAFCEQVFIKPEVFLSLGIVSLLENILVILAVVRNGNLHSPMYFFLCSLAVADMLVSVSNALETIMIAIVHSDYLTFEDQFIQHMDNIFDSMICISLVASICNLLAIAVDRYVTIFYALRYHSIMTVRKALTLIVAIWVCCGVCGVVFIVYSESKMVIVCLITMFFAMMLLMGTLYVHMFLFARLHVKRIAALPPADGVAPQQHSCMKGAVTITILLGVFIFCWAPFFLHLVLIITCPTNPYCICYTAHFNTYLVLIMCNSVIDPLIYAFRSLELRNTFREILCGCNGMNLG

Compound	inhibition [1]	inhibition [2]	inhibition [3]	inhibition [4]	Activity [5]	Activity [6]	Activity [7]	Activity [8]	solubility [10]	Activity [11]	inhibition [9]	Ki [1]	Ki [2]	Ki [3]	IC50 [4]	EC50 [5]	EC50 [6]	EC50 [7]	EC50 [8]
CC[C@H](C)[C@@H]1NC(=O)[C@@H]2CCCN2C(=O)[C@@H]2CCCN2C(=O)[C@H]([C@@H](C)CC)NC(=O)[C@H](CO)NC(=O)[C@H](C)NC(=O)[C@H]([C@H](C)O)NC(=O)[C@@H]2CSSC[C@H](NC1=O)C(=O)N[C@@H](Cc1cnc[nH]1)C(=O)N[C@H](Cc1ccccc1)C(=O)N[C@@H](CCCNC(=N)N)C(=O)N[C@@H](Cc1c[nH]c3ccccc13)C(=O)N[C@@H](CCCNC(=N)N)C(=O)N2	100%	100%	100%	100%	100%	100%	100%	100%	–	–	Active	–	–	–	–	–	–	–	–
CC[C@H](C)[C@@H]1NC(=O)[C@@H]2CCCN2C(=O)[C@H](Cc2c[nH]c3ccccc23)NC(=O)[C@H](CCCNC(=N)N)N(C)C(=O)[C@@H](Cc2ccccc2)NC(=O)[C@H](Cc2cnc[nH]2)N(C)C(=O)[C@H]([C@@H](C)O)NC(=O)[C@@H]2CSSC[C@H](NC1=O)C(=O)N[C@@H](Cc1ccccc1)C(=O)N1CCC[C@H]1C(=O)N[C@@H](CC(=O)O)C(=O)NCC(=O)N[C@@H](CCCNC(=N)N)C(=O)N2	100%	100%	100%	100%	100%	100%	100%	100%	Soluble	–	–	–	–	–	–	–	–	–	–
CC[C@H](C)[C@@H]1NC(=O)[C@@H]2CCCN2C(=O)[C@@H]2CCCN2C(=O)[C@H]([C@@H](C)CC)NC(=O)[C@H](CO)NC(=O)[C@H](C)NC(=O)[C@H]([C@H](C)O)NC(=O)[C@@H]2CSSC[C@H](NC1=O)C(=O)N[C@@H](Cc1cnc[nH]1)C(=O)N[C@H](Cc1ccccc1)C(=O)N(C)[C@@H](CCCNC(=N)N)C(=O)N(C)[C@@H](Cc1c[nH]c3ccccc13)C(=O)N[C@@H](CCCNC(=N)N)C(=O)N2	100%	100%	100%	100%	100%	100%	100%	100%	–	–	Active	–	–	–	–	–	–	–	–
CC[C@H](C)[C@@H]1NC(=O)[C@@H]2CCCN2C(=O)[C@@H]2CCCN2C(=O)[C@H]([C@@H](C)CC)NC(=O)[C@H](CO)NC(=O)[C@H](C)NC(=O)[C@H]([C@H](C)O)NC(=O)[C@@H]2CSSC[C@H](NC1=O)C(=O)N[C@@H](Cc1cnc[nH]1)C(=O)N[C@H](Cc1ccccc1)C(=O)N(C)[C@@H](CCCNC(=N)N)C(=O)N[C@@H](Cc1c[nH]c3ccccc13)C(=O)N[C@@H](CCCNC(=N)N)C(=O)N2	100%	100%	100%	100%	100%	100%	100%	100%	–	–	Active	–	–	–	–	–	–	–	–
CC[C@H](C)[C@@H]1NC(=O)[C@@H]2CCCN2C(=O)[C@@H]2CCCN2C(=O)[C@H]([C@@H](C)CC)NC(=O)[C@H](CO)NC(=O)[C@H](C)NC(=O)[C@H]([C@H](C)O)NC(=O)[C@@H]2CSSC[C@H](NC1=O)C(=O)N[C@@H](Cc1cnc[nH]1)C(=O)N[C@@H](Cc1ccccc1)C(=O)N[C@@H](CCCNC(=N)N)C(=O)N[C@@H](Cc1c[nH]c3ccccc13)C(=O)N[C@@H](CCCNC(=N)N)C(=O)N2	100%	100%	100%	100%	100%	100%	100%	100%	Soluble	–	–	0.363 µM	23.4 µM	25.1 µM	4.07 µM	0.0417 µM	2.14 µM	> 100 µM	3.09 µM
CC[C@H](C)[C@@H]1NC(=O)[C@@H]2CCCN2C(=O)[C@H](Cc2c[nH]c3ccccc23)N(C)C(=O)[C@H](CCCNC(=N)N)NC(=O)[C@@H](Cc2ccccc2)NC(=O)[C@H](Cc2cnc[nH]2)N(C)C(=O)[C@H]([C@@H](C)O)NC(=O)[C@@H]2CSSC[C@H](NC1=O)C(=O)N[C@@H](Cc1ccccc1)C(=O)N1CCC[C@H]1C(=O)N[C@@H](CC(=O)O)C(=O)NCC(=O)N[C@@H](CCCNC(=N)N)C(=O)N2	100%	100%	100%	100%	100%	100%	–	100%	Soluble	inactive	–	–	–	–	–	–	–	–	–

More lines, main results first:

inhibition [1]	inhibition [2]	inhibition [3]	inhibition [4]	Activity [5]	Activity [6]	Activity [7]	Activity [8]	solubility [10]	Activity [11]	Compound	inhibition [9]	Ki [1]	Ki [2]	Ki [3]	IC50 [4]	EC50 [5]	EC50 [6]	EC50 [7]	EC50 [8]
100%	100%	100%	100%	100%	100%	100%	100%	Soluble	–	CC[C@H](C)[C@@H]1NC(=O)[C@@H]2CCCN2C(=O)[C@H](Cc2c[nH]c3ccccc23)N(C)C(=O)[C@H](CCCNC(=N)N)NC(=O)[C@@H](Cc2ccccc2)NC(=O)[C@H](Cc2cnc[nH]2)NC(=O)[C@H]([C@@H](C)O)NC(=O)[C@@H]2CSSC[C@H](NC1=O)C(=O)N[C@@H](Cc1ccccc1)C(=O)N1CCC[C@H]1C(=O)N[C@@H](CC(=O)O)C(=O)NCC(=O)N[C@@H](CCCNC(=N)N)C(=O)N2 (cyclo(CFPDGRCTH[dF]R[NMeW]PI); disulfide 1-7)	–	–	–	–	–	–	–	–	–
100%	100%	100%	100%	100%	100%	100%	100%	Soluble	–	CC[C@H](C)[C@@H]1NC(=O)[C@@H]2CCCN2C(=O)[C@H](Cc2c[nH]c3ccccc23)NC(=O)[C@H](CCCNC(=N)N)N(C)C(=O)[C@@H](Cc2ccccc2)NC(=O)[C@H](Cc2cnc[nH]2)NC(=O)[C@H]([C@@H](C)O)NC(=O)[C@@H]2CSSC[C@H](NC1=O)C(=O)N[C@@H](Cc1ccccc1)C(=O)N1CCC[C@H]1C(=O)N[C@@H](CC(=O)O)C(=O)NCC(=O)N[C@@H](CCCNC(=N)N)C(=O)N2	–	–	–	–	–	–	–	–	–
100%	100%	100%	100%	100%	100%	100%	100%	Soluble	–	CC[C@H](C)[C@@H]1NC(=O)[C@@H]2CCCN2C(=O)[C@H](Cc2c[nH]c3ccccc23)NC(=O)[C@H](CCCNC(=N)N)NC(=O)[C@@H](Cc2ccccc2)NC(=O)[C@H](Cc2cnc[nH]2)NC(=O)[C@H]([C@@H](C)O)NC(=O)[C@@H]2CSSC[C@H](NC1=O)C(=O)N[C@@H](Cc1ccccc1)C(=O)N1CCC[C@H]1C(=O)N[C@@H](CC(=O)O)C(=O)NCC(=O)N[C@@H](CCCNC(=N)N)C(=O)N2	–	–	–	–	–	–	–	–	–
100%	100%	100%	100%	100%	100%	100%	100%	Soluble	–	CC[C@H](C)[C@@H]1NC(=O)[C@@H]2CCCN2C(=O)[C@H](Cc2c[nH]c3ccccc23)N(C)C(=O)[C@H](CCCNC(=N)N)N(C)C(=O)[C@@H](Cc2ccccc2)NC(=O)[C@H](Cc2cnc[nH]2)NC(=O)[C@H]([C@@H](C)O)NC(=O)[C@@H]2CSSC[C@H](NC1=O)C(=O)N[C@@H](Cc1ccccc1)C(=O)N1CCC[C@H]1C(=O)N[C@@H](CC(=O)O)C(=O)NCC(=O)N[C@@H](CCCNC(=N)N)C(=O)N2	–	–	–	–	–	–	–	–	–
